According to ChEMBL document CHEMBL1148112, “Inhibition of tumor-promoting effects by poricoic acids G and H and other lanostane-type triterpenes and cytotoxic activity of poricoic acids A and G from Poria cocos” (J Nat Prod, 2002):

Tests used:
Raji [1] = assay: Inhibition of 12-O-tetradecanoylphorbol-13-acetate induced EBV-early antigen activation in human Raji cells assessed as EA activation at 500 molar ratio after 48 hrs by indirect immunofluorescence method relative to TPA; assay type: cell-based; set-up: scale not given: the % may be the effect or the level left; conditions: human gammaherpesvirus 4
Summary of the method: (§1)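 Raji cells (EBV genome-carrying, nonproducer) at 1 × 10^6/mL in 10% FBS RPMI 1640, incubated 37 °C for 48 h with n-butyric acid (4 mM) plus 32 pmol TPA (20 ng/mL), compound added in DMSO. EA-positive cells detected by indirect immunofluorescence using NPC patient sera; at least 500 cells counted, run twice, expressed relative to butyric acid + TPA control.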

Raji [2] = assay: Inhibition of 12-O-tetradecanoylphorbol-13-acetate induced EBV-early antigen activation in human Raji cells assessed as EA activation at 1000 molar ratio after 48 hrs by indirect immunofluorescence method relative to TPA; assay type: cell-based; set-up: scale not given: the % may be the effect or the level left; conditions: human gammaherpesvirus 4; summary of the method: as §1
Raji [3] = assay: Inhibition of 12-O-tetradecanoylphorbol-13-acetate induced EBV-early antigen activation in human Raji cells assessed as EA activation at 10 molar ratio after 48 hrs by indirect immunofluorescence method relative to TPA; assay type: cell-based; conditions: human gammaherpesvirus 4; summary of the method: as §1
Raji [4] = assay: Inhibition of 12-O-tetradecanoylphorbol-13-acetate induced EBV-early antigen activation in human Raji cells assessed as EA activation at 100 molar ratio after 48 hrs by indirect immunofluorescence method relative to TPA; assay type: cell-based; conditions: human gammaherpesvirus 4; summary of the method: as §1
[5] = Cytotoxicity against human Raji cells assessed as cell viability at 1000 molar ratio; assay type: cell-based; conditions: read-out: Activity
[6] = Growth inhibition of human NCI60 cells after 48 hrs by sulforhodamine B assay; assay type: functional; conditions: NCI60, 48 h
Summary of the method: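 NCI 60-cell panel (lung, colon, melanoma, renal, ovarian, brain, leukemia), continuous 48 h exposure, at least five 10-fold dilutions from a top concentration of 10^-4 M; cell growth estimated by sulforhodamine B protein staining.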

| SMILES | Activity (Raji [1]) [%] | Activity (Raji [2]) [%] | EA activation relative to TPA control (Raji [3]) [%] | Remaining EA activation relative to TPA control (Raji [4]) [%] | viability at 1000 molar ratio [5] [%] | GI50 [6] [µM] |
| --- | --- | --- | --- | --- | --- | --- |
| C=C(C)[C@@H]1CC=C2C(=CC[C@]3(C)[C@@H]([C@@H](CCC=C(C)C)C(=O)O)[C@H](O)C[C@@]23C)[C@@]1(C)CCC(=O)O [PORICOIC ACID B] | 14.3 | 0 | 80.7 | 54 | 70 |  |
| C=C(CC[C@@H](C(=O)O)[C@H]1[C@H](O)C[C@@]2(C)C3=CC[C@H]4C(C)(C)[C@H](O)CC[C@]4(C)C3=CC[C@]12C)C(C)C | 25.5 | 0 | 93.8 | 67 | 70 |  |
| C=C(CC[C@@H](C(=O)O)[C@H]1[C@H](O)C[C@@]2(C)C3=C(CC[C@]12C)[C@@]1(C)CC[C@H](O)C(C)(C)[C@@H]1CC3)C(C)C [TUMULOSIC ACID] | 22.7 | 0 | 90.5 | 64.9 | 70 |  |
| C=C(CC[C@@H](C(=O)O)[C@H]1[C@H](O)C[C@@]2(C)C3=C(CC[C@]12C)[C@@](C)(CCC(=O)O)[C@H](C(=C)C)CC3)C(C)C [PORICOIC ACID H] | 15.7 | 0 | 80.8 | 53.8 | 70 |  |
| C=C(CC[C@@H](C(=O)O)[C@H]1[C@H](O)C[C@@]2(C)C3=CC[C@H]4C(C)(C)[C@H](O)CC[C@]4(C)C3=CC[C@]12C)C(C)(C)O | 13.2 | 0 | 79.4 | 51.6 | 70 |  |
| C=C(C)[C@@H]1CCC2=C(CC[C@]3(C)[C@@H]([C@@H](CCC=C(C)C)C(=O)O)[C@H](O)C[C@@]23C)[C@@]1(C)CCC(=O)O [PORICOIC ACID G] | 16 | 0 | 82.8 | 55.9 | 70 |  |
| C=C(CC[C@@H](C(=O)O)[C@H]1[C@H](O)C[C@@]2(C)C3=CC[C@H]4C(C)(C)C(=O)CC[C@]4(C)C3=CC[C@]12C)C(C)C [POLYPORENIC ACID B] | 26.3 | 0 | 92.6 | 68.7 | 70 |  |
| CC1=C(/C=C/C(C)=C/C=C/C(C)=C/C=C/C=C(C)/C=C/C=C(C)/C=C/C2=C(C)CCCC2(C)C)C(C)(C)CCC1 |  | 8.6 | 100 |  |  |  |
| COC(=O)[C@]1(C)CCC[C@]2(C)c3ccc(C(C)C)cc3CC[C@@H]12 [METHYL DEHYDROABIETATE] | 23.2 | 0 | 91.6 | 68.3 | 60 |  |
| C=C(CC[C@@H](C(=O)O)[C@H]1[C@H](O)C[C@@]2(C)C3=CC[C@H]4C(C)(C)[C@@H](O)CC[C@]4(C)C3=CC[C@]12C)C(C)C [DEHYDROTUMULOSIC ACID] | 22.7 | 0 | 90.5 | 64.9 | 70 |  |
| C=C(CC[C@@H](C(=O)O)[C@H]1[C@H](O)C[C@@]2(C)C3=CC[C@@H](C(=C)C)[C@](C)(CCC(=O)O)C3=CC[C@]12C)C(C)C [PORICOIC ACID A] | 18.5 | 0 | 83.8 | 58.9 | 70 | 15 |
